MrgX1 ag – agonists of human MrgX1 receptor; AID 588627; B-score at 10 µM; MrgX1-HEK293 cells, Fluo-4 calcium fluorescence, agonist mode; stronger effect = higher value; 0.44% of 310,000 active; Q96LB2;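 active = calcium response B-score plate-corrected fluorescence ratio at least 3 library SD, with starting fluorescence B-score inside 5 SD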
Target sequence (Q96LB2 whole entry, looked up): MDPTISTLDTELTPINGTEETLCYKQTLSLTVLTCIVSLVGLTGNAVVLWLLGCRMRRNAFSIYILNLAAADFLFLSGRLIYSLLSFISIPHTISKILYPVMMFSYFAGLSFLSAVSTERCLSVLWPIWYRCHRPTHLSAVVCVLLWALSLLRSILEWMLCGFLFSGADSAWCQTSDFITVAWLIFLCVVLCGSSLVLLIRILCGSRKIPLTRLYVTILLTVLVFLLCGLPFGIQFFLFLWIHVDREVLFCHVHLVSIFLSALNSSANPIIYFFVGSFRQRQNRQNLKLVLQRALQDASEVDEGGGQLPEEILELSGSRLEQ
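times = overnight plating, then 30 min 37 °C plus 30 min room-temperature dye loading | assay system = stable human MrgX1 HEK293 cell line | input = fifteen thousand cells per well | signal = kinetic calcium dye fluorescence, Fluo-4 NW | dosing = compound delivered in addition one of three | read-out = B-scored fluorescence response ratio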
MrgX1 allo act – allosterically activates human MrgX1 receptor signaling; MrgX1-HEK293, Fluo-4 calcium flux, FDSS; stronger effect = higher value; B-score at 10 µM; 0.63% of 310,000 active; Q96LB2;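 active = plate-corrected calcium response at least 3 library SD above typical, normal starting fluorescence, not activating the receptor alone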;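 note: compound read alongside a low EC10 to EC30 dose of BAM8-22 agonist; peak minus trough fluorescence over baseline measured at the second addition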
MrgX1 antagonist – human MrgX1 receptor antagonism, primary screen. MRGX1-HEK293 calcium flux, Fluo-4, BAM8-22 antagonism; stronger effect = lower value. Q96LB2. B-score at 10 µM. AID 588676. 1.3% of 310,000 active;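 active = calcium-response B-score plate-corrected more than 3 library SD below zero, starting fluorescence within 5 deviations, no agonist response on first addition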;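 note: peak minus trough fluorescence over baseline after final BAM8-22 challenge near maximal dose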
RGS4 block – inhibitors of human RGS4. P49798. 0.45% of 310,000 active. HEK293 M3R/RGS4 inducible, Fluo-4 calcium flux; stronger effect = higher value; triggered by carbachol at its EC20. B-score at 10 µM. AID 463165;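 active = B-score, a plate-corrected calcium signal, over three deviations above library mean, with baseline fluorescence within five deviations of library mean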;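 note: RGS4 expression induced by doxycycline in cells with stable M3 receptor; B-score is computed from the integrated fluorescence ratio over baseline after carbachol; higher B-score means a larger calcium signal and so more RGS4 inhibition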
Target sequence (P49798 whole entry, looked up): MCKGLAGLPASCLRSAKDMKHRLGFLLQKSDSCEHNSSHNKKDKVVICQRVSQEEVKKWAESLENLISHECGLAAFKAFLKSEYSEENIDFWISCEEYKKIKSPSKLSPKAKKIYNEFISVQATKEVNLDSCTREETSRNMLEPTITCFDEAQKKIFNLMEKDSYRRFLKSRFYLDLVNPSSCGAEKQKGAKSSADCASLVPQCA
RGS4 pot – RGS4 potentiation or activation; B-score at 10 µM; 0.92% of 310,000 active; HEK293 M3R/inducible RGS4, carbachol calcium flux Fluo4; stronger effect = lower value; AID 463111;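 active = B-score of the integrated calcium signal more than 4 SD below the library mean, with starting fluorescence not abnormally high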;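 note: negative B-score means reduced calcium response which marks RGS4 activation or potentiation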
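Material: M3R-expressing HEK293 line, RGS4 induced by doxycycline | Schedule: Overnight RGS4 induction, 30 min dye load 37 °C, 20 min compound RT | Measured by: Fluo4 fluorescence kinetic imaging of calcium | Read-out: Integrated calcium ratio converted to B score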
RGS4 inh valid – validation of RGS4 inhibitors; shares compounds with RGS4 block; HEK293 M3R/RGS4, carbachol calcium Fluo-4 fluorescence; carbachol added at its EC20; 0 = buffer wells, 100 = carbachol control; calcium response, % at 10 µM; 65% of 1,700 active; AID 492999;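 active = duplicate-averaged calcium response above the buffer-only control mean plus 5 SD of those controls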;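 note: integrated fluorescence ratio F max minus min over baseline F0; higher response in RGS4-induced cells means RGS4 inhibition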
RGS4 uninduced – checks RGS4 inhibitor effects in non-induced HEK293 M3R cells; activity (percent), % at 10 µM; shares compounds with RGS4 block; carbachol calcium Fluo-4; submaximal (EC20) carbachol stimulus; buffer wells 0%, carbachol control wells 100%; 20% of 1,900 active; call rule not given here;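 note: RGS4 induction absent so cells express M3R without RGS4; higher means more calcium signal and flags a non-specific hit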
RGS4 inh ctr2 – second RGS4 inhibitor counter-screen in uninduced cells lacking carbachol; shares compounds with RGS4 block; HEK293 M3R/RGS4 non-induced, Fluo-4 calcium, no carbachol; normalised: buffer wells 0%, carbachol wells 100%; calcium response (agonist-mode artifact), % at 10 µM; 22% of 1,900 active; AID 493001;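 active = duplicate-averaged calcium rise in uninduced cells above buffer wells' mean plus 5 SD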
Hits are given with their value; . = inactive; / = no result given. This is a sample that favours compounds with a hit; in the whole collection about 3.5% have one here.

SMILES	MrgX1 ag	MrgX1 allo act	MrgX1 antagonist	RGS4 block	RGS4 pot	RGS4 inh valid	RGS4 uninduced	RGS4 inh ctr2
CCOc1ccc(C(=O)COC(=O)c2cccc(-n3cnnn3)c2)cc1	.	.	.	.	.	/	/	/
Cc1ccc2c(CN3CCC(C)CC3)cc(=O)oc2c1	.	.	.	.	.	/	/	/
O=C1/C(=C\c2ccccn2)SC(=S)N1c1ccc(S(=O)(=O)Nc2nccs2)cc1	.	.	.	5.9	.	20%	.	.
N=C1/C(=C/c2cccn2Cc2ccc(Cl)cc2)C(=O)N=C2SC=CN12	.	.	.	8.38	.	5.0%	.	.
COc1ccc(OC)c(CC(=O)N2CCc3cc(OC)c(OC)cc3C2)c1	.	.	.	.	.	/	/	/
CCCCC1=CC2=C(c3ccco3)C(=O)C(C)(OC(=O)c3ccc(OC)cc3)C(=O)C2=CN1C1CCCC1 (stereo not drawn)	.	.	.	.	.	.	.	102.0%
N#C/C(=C/c1ccc(O)c(O)c1)C(=O)NCc1ccc(Cl)cc1	.	13.1	.	7.59	.	.	.	.
COc1cccc(N2[C@@H](CC(C)=O)c3ccc(/C=C/C(C)=O)cc3S2(=O)=O)c1	.	.	.	8.2	.	31.5%	54.5%	.
O=C(CSc1cccc[n+]1[O-])Nc1cc2c(cc1Cl)C(=O)c1ccccc1C2=O	.	.	.	12	.	65%	.	.
COc1ccc(S(=O)(=O)NC(C)C(=O)NCc2ccccn2)cc1Cl (stereo not drawn)	.	.	.	.	.	/	/	/
O=C1c2[nH]nc(-c3ccccc3O)c2C(c2ccc(F)cc2)N1Cc1ccco1 (stereo not drawn)	.	.	.	9.04	.	19.5%	.	.
NNc1nc(-c2ccccc2Cl)nc2ccccc12	.	.	.	.	.	/	/	/
COc1cc(C(C(=O)NC2CCCCC2)N(C(=O)Cc2c[nH]c3ccccc23)c2ccccc2C)cc(OC)c1OC (stereo not drawn)	.	.	.	4.9	.	7.5%	.	.
C/C(CC(=O)Nc1cc(C)ccn1)=N\NC(=O)c1cccc(C)c1O	.	.	.	.	.	/	/	/
COc1ccc(-n2c(=O)[nH]c3cc(C(=O)NCCc4ccccc4)ccc3c2=O)cc1OC	.	.	.	.	.	/	/	/
COC(=O)[C@@]12CCCN1[C@H](c1ccc(-c3ccccc3)cc1)[C@@H]1C(=O)N(C)C(=O)[C@@H]12	.	.	.	.	.	/	/	/
O=C(O)c1cc([N+](=O)[O-])ccc1N1CCCCC1	.	.	.	.	.	/	/	/
COc1ccc(S(=O)(=O)N2CCOC2CNC(=O)C(=O)NCc2ccccc2Cl)cc1 (stereo not drawn)	.	.	.	.	.	/	/	/
Cc1noc(NS(=O)(=O)c2ccc(N/C=C\C(=O)c3ccncc3)cc2)c1C	.	.	.	.	.	/	.	.
O=C(/C=C/c1ccoc1)c1ccccc1O	.	.	.	.	.	/	/	/
COC(=O)c1ccccc1NC(=O)N[C@@H](C)C(=O)OC	.	.	.	.	.	/	/	/
CCN1CCN(Cc2ccc(NC(=O)c3cc(NC(=O)C(=O)c4c[nH]c5ccccc45)cc(OC)c3)cc2C(F)(F)F)CC1	.	.	.	.	.	/	/	/
CC(=O)n1cc(C(C[N+](=O)[O-])SCCN)c2ccccc21 (stereo not drawn)	58	.	.	4.7	.	55%	.	34%
O=C(c1cc(-c2ccncc2)nc2ccccc12)N1CCN(S(=O)(=O)/C=C/c2ccccc2)CC1	.	.	.	.	.	/	/	/
COc1ccc(NC(=O)CC2SC(=NCc3ccccc3OC)NC2=O)cc1 (stereo not drawn)	.	.	.	.	.	/	.	.
SMILES	MrgX1 ag	MrgX1 allo act	MrgX1 antagonist	RGS4 block	RGS4 pot	RGS4 inh valid	RGS4 uninduced	RGS4 inh ctr2
CCCCC1=CC2=C(c3ccco3)C(=O)C(C)(OC(=O)c3ccc(OC)cc3)C(=O)C2=CN1Cc1ccco1 (stereo not drawn)	.	.	-4.6	.	.	.	.	.
CC1=NN(c2ccc(Cl)cc2)C(=O)C1C(c1cccc(O)c1)c1c(C)[nH]n(-c2ccc(Cl)cc2)c1=O (stereo not drawn)	.	.	.	.	.	/	36%	.
O=C(Oc1ccc(Cl)c2cccnc12)c1cccc([N+](=O)[O-])c1	.	.	.	4.7	.	25%	.	.
O=C(Nc1ccc2ccccc2c1)C(=O)C1C(=O)Nc2ccccc21 (stereo not drawn)	.	6.9	.	8.1	.	12%	.	.
O=C1OCC2=C1C(c1ccc(F)cc1)CC(=O)N2c1ccc(F)cc1 (stereo not drawn)	.	.	.	.	.	/	/	/
O=C(CNC(=O)c1ccccn1)N=Nc1c(O)[nH]c2ccccc12	.	.	.	.	.	/	/	/
COc1cc(/C=C2\C(=O)ON=C2c2ccc(Cl)cc2)ccc1O	27	.	.	.	.	/	.	56%
CCc1cc(-c2[nH]ncc2-c2ccc([N+](=O)[O-])cc2)c(O)cc1OC	.	26	.	12	.	34%	.	.
Cc1ccc(SCc2[nH]nc3c2C2(C(=O)Nc4ccc(F)cc42)C(C#N)=C(N)O3)cc1 (stereo not drawn)	.	.	.	.	.	/	.	.
Fc1ccccc1CN1CCCC(NC2CCC2)C1 (stereo not drawn)	.	.	.	6.91	.	8.0%	.	.
CC(=O)Nc1ccc(NC(=O)COC(=O)/C(=C/c2ccccc2)n2nnnc2C)cc1	.	.	.	6.4	.	18%	.	.
CCOCCCNC(=O)CN1C(=O)CSc2ccc(S(=O)(=O)N3CCOCC3)cc21	.	.	.	.	.	.	.	.
CCCCOc1ccc(C(O)C(CN2CCOCC2)c2ccccc2)cc1 (stereo not drawn)	.	.	.	.	.	/	/	/
COCCCNC(=S)N(CCO)Cc1cc2cc3c(cc2[nH]c1=O)OCO3	.	.	.	.	.	.	.	.
COc1ccc(OC)c(-c2nc3cc4ccccc4cc3nc2-c2ccccc2)c1	.	.	.	6.77	.	14.0%	.	93.5%
Cc1cc(C)cc(N(CC(=O)Nc2ccc(C(F)(F)F)cc2)S(=O)(=O)c2c(C)[nH]c(=O)[nH]c2=O)c1	.	.	.	6.5	.	.	.	.
CCN(C(=O)Cc1c(C(=O)O)n(C)c2ccccc12)c1cccc(C)c1	.	.	.	.	.	.	.	.
Cn1c(SCCC#N)nnc1-c1ccc(F)cc1	.	.	.	.	.	/	/	/
Cc1nn(CC(C)C)c2sc(C(=O)NC3CC(C)(C)NC(C)(C)C3)cc12	.	.	.	.	.	/	/	/
CCOC(=O)C1CCN(Cc2nc3ccccc3c(=O)n2-c2ccc(OCC)cc2)CC1	/	/	/	6.1	.	6.5%	.	.
Oc1ccc(C23CC4CC(CC(C4)C2)C3)cc1O	.	.	.	22	.	16%	52%	15%
COCCCNC(=O)c1cn(Cc2c(F)cccc2Cl)nn1	.	.	.	5.1	.	.	.	.
CN(Cc1ccc(Cl)c(Cl)c1)C(=O)CN1C(=O)NC2(CCCC2)C1=O	.	.	.	.	.	/	/	/
Cn1c(CCNC(=O)c2ccco2)nc2cc(NC(=O)c3ccco3)ccc21	.	.	.	.	.	.	.	.
